For orientation: logD means the decadic logarithm of the distribution of all forms, ionised or not, between an organic phase and buffer at a given pH. One may read the IC50 as the point on the concentration scale where inhibition reaches its midpoint. For orientation: pIC50 means the IC50 on a negative log10 scale, so that one unit is a factor of ten.

The source made the active and inactive calls. The calls are words filed in the database; no cut-off is given here.

A short description of data set [1]: Distribution coefficient, log D of the compound at pH 7.4 by HPLC method. The class given is physicochemical. The conditions noted are these: octanol/water.
Data set [2] is described as follows: Inhibition of recombinant full-length Plasmodium falciparum 3D7 CLK3 using ULight-labelled CFFKNIVTPRTPPPSQGK as substrate measured after 1 hr by TR-FRET assay. An outline of the steps: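 Peptide substrate plus cold ATP with serially diluted inhibitor, 37 °C for 1 h. Stopped with 30 mM EDTA and Eu-anti-phospho antibody (3 nM), 1 h RT, read 665 nm emission. Normalised to no-kinase/no-inhibitor wells; three independent experiments in triplicate, mean ± SEM.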
(In TR-FRET formats the signal depends on donor and acceptor labels being close together.)

In data set [3] the test system is Plasmodium falciparum. Nature of the data set: Antimalarial activity against chloroquine-sensitive synchronized ring stage of Plasmodium falciparum 3D7 incubated for 48 to 52 hrs by SYBR green 1 dye based assay. The format is functional, organism-based.
The subject of data set [4] is Plasmodium falciparum. Nature of the data set: Antimalarial activity against Plasmodium falciparum isolate GB0021 assessed as reduction in parasitemia at 1 to 10 times EC50 supplemented with fresh medium containing compounds every 24 hrs for 72 hrs relative to control. The format is functional. The method in brief: (§1)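 Parasite reduction ratio setup: cryopreserved clinical isolates thawed and cultured at least one cycle (~48 h ± 2); new rings 0–3 h post-invasion taken as t = 0. […] 24 h arm: drug removed by two washes; 48 and 72 h arms: fresh drug every 24 h.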

In data set [5] the test system is Plasmodium falciparum. Nature of the data set: Antimalarial activity against Plasmodium falciparum isolate GB0020 assessed as reduction in parasitemia at 1 to 10 times EC50 supplemented with fresh medium containing compounds every 24 hrs for 72 hrs relative to control. The class given is functional, organism-based. An outline of the steps:
as §1

Data set [6] has as its system Plasmodium falciparum. Nature of the data set: Antimalarial activity against Plasmodium falciparum isolate GB0071 assessed as reduction in parasitemia at 1 to 10 times EC50 supplemented with fresh medium containing compounds every 24 hrs for 72 hrs relative to control. The class given is functional. The method in brief:
as §1

Data set [7] deals with Plasmodium falciparum. Nature of the data set: Antimalarial activity against Plasmodium falciparum isolate GB0004 assessed as reduction in parasitemia at 1 to 10 times EC50 supplemented with fresh medium containing compounds every 24 hrs for 72 hrs relative to control. The class given is functional. An outline of the steps:
as §1

For data set [8], the system named is Plasmodium falciparum. Nature of the data set: Antimalarial activity against Plasmodium falciparum isolate GB0087 assessed as reduction in parasitemia at 1 to 10 times EC50 supplemented with fresh medium containing compounds every 24 hrs for 72 hrs relative to control. The class given is functional. The method in brief: as §1
The test system of data set [9] is Plasmodium falciparum. Nature of the data set: Antimalarial activity against Plasmodium falciparum isolate GB0048 assessed as reduction in parasitemia at 1 to 10 times EC50 supplemented with fresh medium containing compounds every 24 hrs for 72 hrs relative to control. The class given is functional. An outline of the steps: as §1
In data set [10] the test system is Plasmodium falciparum. Nature of the data set: Antimalarial activity against Plasmodium falciparum isolate GB0026 assessed as reduction in parasitemia at 1 to 10 times EC50 supplemented with fresh medium containing compounds every 24 hrs for 72 hrs relative to control. The format is functional, organism-based. The method in brief: as §1
Data set [11] relates to Plasmodium falciparum. Nature of the data set: Antimalarial activity against Plasmodium falciparum isolate GB0006 assessed as reduction in parasitemia at 1 to 10 times EC50 supplemented with fresh medium containing compounds every 24 hrs for 72 hrs relative to control. The class given is functional. The method in brief: as §1
In data set [12] the test system is Plasmodium falciparum. Nature of the data set: Antimalarial activity against Plasmodium falciparum isolate GB002 assessed as reduction in parasitemia at 1 to 10 times EC50 supplemented with fresh medium containing compounds every 24 hrs for 72 hrs relative to control. The format is functional, organism-based. The method in brief:
as §1

Data set [13] has as its system Plasmodium falciparum. Nature of the data set: Antimalarial activity against Plasmodium falciparum isolate GB002 assessed as reduction in parasitemia at 10 times EC50 measured after 72 hrs. The class given is functional, organism-based. An outline of the steps:
as §1

In data set [14] the test system is Plasmodium falciparum. Nature of the data set: Antimalarial activity against Plasmodium falciparum isolate GB0020 assessed as reduction in parasitemia at 10 times EC50 measured after 72 hrs. The class given is functional, organism-based. The method in brief:
as §1

The test system of data set [15] is Plasmodium falciparum. Nature of the data set: Antimalarial activity against Plasmodium falciparum isolate GB0026 assessed as reduction in parasitemia at 1 to 10 times EC50 measured after 24 hrs relative to control. The class given is functional. On the set-up: scale not given: the % may be the effect or the level left. The method in brief: as §1
Data set [16] concerns Plasmodium falciparum. Nature of the data set: Antimalarial activity against Plasmodium falciparum isolate GB0026 assessed as reduction in parasitemia at 10 times EC50 measured after 72 hrs. The format is functional, organism-based. An outline of the steps: as §1
Data set [17] deals with Plasmodium falciparum. Nature of the data set: Antimalarial activity against Plasmodium falciparum isolate GB002 assessed as reduction in parasitemia at 1 to 10 times EC50 measured after 24 hrs relative to control. The class given is functional. The arrangement: scale not given: the % may be the effect or the level left. The method in brief: as §1
Data set [18] concerns Plasmodium falciparum. Nature of the data set: Antimalarial activity against Plasmodium falciparum isolate GB0020 assessed as reduction in parasitemia at 1 to 10 times EC50 measured after 24 hrs relative to control. On the set-up: scale not given: the % may be the effect or the level left. The format is functional. An outline of the steps:
as §1

For `COc1ccc(CN)cc1-c1cc2c(-c3ccc(C(=O)O)c(C(C)C)c3)ccnc2[nH]1`, the logD in data set [1] amounted to 0.61. Besides, in data set [2], the IC50 amounted to 76 nM. For the same compound, the pIC50 in data set [2] is listed as 7.1. Moreover, the EC50 is 2800 nM in [3] (read-out: EC50) and 2510 nM in [3] (read-out: pEC50 (converted)).

Consider `COc1ccc(CN2CCOCC2)cc1-c1cc2c(-c3ccc(C(=O)O)c(C(C)C)c3)ccnc2[nH]1`, for which, in data set [2], the IC50 turned out to be 9 nM and the pIC50 is 8.

`COc1ccc(CN2CCCC2)cc1-c1cc2c(-c3ccc(C(=O)O)c(C(C)C)c3)ccnc2[nH]1` gave a logD in data set [1] of 2.43. Also, in data set [2], the IC50 was 38 nM and the pIC50 worked out at 7.4. Further, the EC50 in [3] (read-out: EC50) amounted to 382 nM.

Regarding `CCN(CC)Cc1ccc(OC)c(-c2cc3c(-c4ccc(C(=O)O)cc4)ccnc3[nH]2)c1`, the logD in [1] was determined as 0.65. In data set [2], the IC50 was 34 nM and the pIC50 came out at 7.5. For the same compound, the EC50 in data set [3] (read-out: EC50) was determined as 3270 nM.

The compound `CCN(CC)Cc1ccc(OC)c(-c2cc3c(-c4cccc(C(C)C)c4)ccnc3[nH]2)c1` had a logD in [1] of 4.45. In data set [2], the IC50 amounted to 1300 nM and the pIC50 was determined as 6.

In the case of `COc1ccccc1-c1cc2c(-c3ccc(C(=O)O)c(C(C)C)c3)ccnc2[nH]1`, the logD in data set [1] came to 2.45. Besides, in [2], the IC50 amounted to 79 nM and the pIC50 worked out at 7.1. Besides, the EC50 in [3] (read-out: EC50) came to 1460 nM. Besides, the EC50 in [3] (read-out: pEC50 (converted)) is 1580 nM.

On to `CCN(CC)Cc1ccc(OC)c(-c2cc3c(-c4ccc(C(=O)O)c(C(C)C)c4)ccnc3[nH]2)c1`, for which the result in [4], in data set [5], in data set [6], in [7], in data set [8] and in data set [9] was Active. Also, the outcome in data set [10], in [11] and in data set [12] was Active. Also, in data set [1], the logD amounted to 0.93. Further, the IC50 in data set [2] is 40 nM. Moreover, in [2], the pIC50 is recorded as 7.4.

Turning to `CCc1nc(N)nc(N)c1-c1ccc(Cl)cc1` [PYRIMETHAMINE], the Activity result in data set [4] is reported as “>=70%”; in [6] it was “>=70%”; in data set [8], “>=70%”; in data set [15] it was 36%; in data set [9], “>=70%”; in [11], “>=70%”. Besides, the Activity is on record as 64% in data set [17] and 45% in data set [18]. In addition, the result in data set [13], in data set [14] and in data set [16] was inactive. Also, in [3] (read-out: EC50), the EC50 is 18 nM.

The compound `CCOC(=O)c1ccc(-c2ccnc3[nH]c(-c4cc(CN(CC)CC)ccc4OC)cc23)cc1C(C)C` had a logD in [1] of 2.45. Besides, in [2], the IC50 stood at 390 nM and the pIC50 is 6.4.

In turn, `CCN(CC)Cc1cccc(-c2cc3c(-c4ccc(C(=O)O)c(C(C)C)c4)ccnc3[nH]2)c1OC` displayed a logD in data set [1] of 0.74. Moreover, in data set [2], the IC50 amounted to 17 nM and the pIC50 came to 7.7. The EC50 in data set [3] (read-out: EC50) was determined as 3170 nM. Further, in data set [3] (read-out: pEC50 (converted)), the EC50 is 2510 nM.

For `CCN(CC)Cc1ccc(OC)c(-c2cc3c(-c4ccc(C(C)C)c(C(=O)O)c4)ccnc3[nH]2)c1`, in data set [2], the IC50 turned out to be 1380 nM and the pIC50 turned out to be 4.9.

In turn, `COc1ccc(CN(C)C)cc1-c1cc2c(-c3ccc(C(=O)O)c(C(C)C)c3)ccnc2[nH]1` showed a logD in [1] of 0.85. In data set [2], the IC50 was found to be 29 nM and the pIC50 stood at 7.5. For the same compound, in data set [3] (read-out: EC50), the EC50 is 457 nM.

Turning to `CCN(CC)Cc1cccc(-c2cc3c(-c4ccc(C(=O)O)c(C(C)C)c4)ccnc3[nH]2)c1`, the logD in [1] was found to be 0.8. In addition, in data set [2], the IC50 is 25 nM and the negative logarithm of the IC50 (pIC50) was determined as 7.6. Also, the EC50 in data set [3] (read-out: EC50) is 309 nM.

Regarding `CCN(CC)Cc1ccc(OC)c(-c2cc3c(-c4ccc(C(=O)O)c(C)c4)ccnc3[nH]2)c1`, the logD in data set [1] worked out at 0.66. Also, in [2], the IC50 amounted to 24 nM and the pIC50 was 7.6. For the same compound, in data set [3] (read-out: EC50), the EC50 was determined as 1180 nM. In addition, the EC50 in data set [3] (read-out: pEC50 (converted)) was 2510 nM.

For `CCN(CC)Cc1ccc(O)c(-c2cc3c(-c4ccc(C(=O)O)c(C(C)C)c4)ccnc3[nH]2)c1`, the logD in [1] was found to be 0.59. Further, in [2], the IC50 was found to be 22 nM and the pIC50 is reported as 7.7. Further, the EC50 in [3] (read-out: EC50) turned out to be 3530 nM.

On to `CCN(CC)Cc1ccc(OC)c(-c2cc3c(-c4ccc(-c5nnn[nH]5)c(C(C)C)c4)ccnc3[nH]2)c1`, for which the logD in data set [1] is 0.93. Besides, in data set [2], the IC50 worked out at 19 nM and the pIC50 is given as 7.7.

The values are drawn from ChEMBL document CHEMBL4725359, “Development of Potent PfCLK3 Inhibitors Based on TCMDC-135051 as a New Class of Antimalarials” (J Med Chem, 2020).
